Screening results: PubChem, several laboratories
The list is not random: actives were taken first. Their share in the collection is about 2.6%.
SENP1 FRET inh = inhibitors of human SENP1 SUMO protease catalytic domain; recombinant SENP1 catalytic domain, CyPet-SUMO1-YPet FRET cleavage; Q9P0U3; inhibition, % at 10 µM; 360,000 tested, 0.21% active;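 active = inhibition at least 30% at 10 µM, raw YFP signal under a set limit, fluorescence ratio 0.5 to 1.5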
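System: Recombinant human SENP1 catalytic domain, His6-tagged | Incubation: Enzyme reaction for 50 min at room temperature, dark | Medium: Tris pH 8 with BME, BSA, NP40 and catalase | Also added: 25 nM SUMO1 FRET substrate | Compound: 10 µM single point, 0.5% DMSO | Measured by: FRET fluorescence in CFP and YFP emission channels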
SENP7 block = inhibitors of human SENP7 protease; Q9BQF6; recombinant SENP7, Z-RLRGG-aminoluciferin luminescence, 40 min; inhibition, % at 5 µM; 330,000 tested, 1.5% active;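 active = inhibition above about 50% at the single test dose, limit read from the data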
Target sequence (Q9BQF6 706-1050 limits assumed): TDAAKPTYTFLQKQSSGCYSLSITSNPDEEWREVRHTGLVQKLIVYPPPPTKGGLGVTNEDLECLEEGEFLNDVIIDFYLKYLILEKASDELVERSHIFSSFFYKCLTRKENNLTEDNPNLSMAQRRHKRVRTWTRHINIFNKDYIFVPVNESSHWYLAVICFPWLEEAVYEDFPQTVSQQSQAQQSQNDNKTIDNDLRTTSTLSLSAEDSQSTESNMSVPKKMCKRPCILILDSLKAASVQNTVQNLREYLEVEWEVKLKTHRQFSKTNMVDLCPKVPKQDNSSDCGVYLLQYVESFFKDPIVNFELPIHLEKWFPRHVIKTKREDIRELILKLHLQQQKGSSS
Platelet DG rel = modulates dense granule release in human platelets. human platelet-rich plasma, SFLLRN dense granule ATP release, luminescence. inhibition, %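 (compounds screened at 7.5 µM in platelet-rich plasma)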. 300,000 tested, 0.22% active. AID 1663;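 active = mean replicate score, as percent of positive control, at or above 50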
SENP6 block = inhibitors of human SENP6 protease; 330,000 tested, 1.8% active; AID 2599; inhibition, % at 10 µM; Q9GZR1; Recombinant SENP6 catalytic domain, aminoluciferin luminescence;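 active = inhibition above about 50% at the single tested dose, limit read from the data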
SENP8 block-1 = SENP8 protease inhibition; Q96LD8; purified SENP8, Z-RLRGG-aminoluciferin cleavage, luminescence; inhibition, % at 10 µM; 330,000 tested, 1.2% active; in the data active = inhibition above about 50%
Target sequence (Q96LD8 whole entry, looked up): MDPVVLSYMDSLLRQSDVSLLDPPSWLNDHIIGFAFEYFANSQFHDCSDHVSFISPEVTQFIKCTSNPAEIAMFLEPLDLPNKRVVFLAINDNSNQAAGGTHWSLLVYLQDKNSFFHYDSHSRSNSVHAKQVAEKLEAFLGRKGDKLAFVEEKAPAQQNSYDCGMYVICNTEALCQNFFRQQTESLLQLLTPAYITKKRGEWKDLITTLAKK
SENP8 block-2 = SENP8 (human) protease inhibition; Q96LD8; recombinant SENP8, Nedd8 substrate fluorescence; inhibition, % at 20 µM; 360,000 tested, 0.64% active; AID 602440; in the data active = inhibition mostly above about 40%, no sharp cut-off; inactive = mostly below about 27%
A number is an active result; . = inactive; / = no result given.

SMILES | SENP1 FRET inh | SENP7 block | Platelet DG rel | SENP6 block | SENP8 block-1 | SENP8 block-2
CCCc1cc(=O)oc2cc(OCC(=O)NCCN3CCOCC3)c(Cl)cc12 | . | / | / | / | / | .
O=C(O)c1ccc(NC2=C/C(=N/S(=O)(=O)c3cccs3)c3ccccc3C2=O)cc1 | . | / | / | / | / | 98.5
Cc1cccc(NC(=O)NCCN2CCN(c3ccccc3)CC2)c1C | . | . | . | . | . | .
N#C/C=C1/NC(=O)c2ccccc2S1 | . | . | . | . | . | 44.3
COC(=O)C1CCN(C(=O)COc2ccc(S(=O)(=O)N3CCOCC3)cc2Cl)CC1 | . | . | / | . | . | .
CC(=O)c1ccc(N2CCN(C(=O)C3CCN(S(=O)(=O)c4cccs4)CC3)CC2)cc1 | . | . | . | . | . | .
CCOC(=O)C1=C(C)c2ccccc2N(C(=O)OC)C1(C)C(=O)OCC (stereo unspecified) | . | . | / | / | / | .
CCOc1cccc(CN2CCC(Oc3ccc(C(=O)N4CCCC4)cc3)CC2)c1O | . | / | / | / | / | .
Cc1ccc(NC2=C/C(=N\S(=O)(=O)c3cccs3)c3ccccc3C2=O)c(C)c1 | . | 81 | . | 76 | 92 | 116
CS(=O)(=O)c1ccc(Cl)c(NC(=O)CSc2nnc3n2CCCCC3)c1 | . | / | / | / | / | .
N#Cc1c(N)n(CCNC(=O)c2ccccc2)c2nc3ccccc3nc12 | . | . | . | . | . | .
Cc1[nH]n(-c2ccccc2)c(=O)c1N=Nc1ccccc1O | . | . | . | . | . | 40
CC1CCN(CCCNC(=O)C2CCN(S(=O)(=O)N3CCC4(CC3)OCCO4)CC2)CC1 | . | . | . | . | . | .
O=C(CN1C2=NCCCN2c2ccccc21)c1ccc(Br)s1 | . | . | . | . | . | 40.6
Brc1cc2c(cc1C1Nc3ccccc3C3C=CCC31)OCO2 (stereo unspecified) | . | . | . | . | . | 40
Cc1nn(C)c(Sc2ccccn2)c1[N+](=O)[O-] | . | . | . | . | . | .
COC(=O)C1CCN(C2=C(NS(=O)(=O)c3ccc(Cl)cc3)C(=O)c3ccccc3C2=O)CC1 | . | . | . | . | . | 40
COc1ccc(C(c2c(C)n(C)n(-c3ccccc3)c2=O)c2c(C)n(C)n(-c3ccccc3)c2=O)cc1OC | . | . | . | . | . | .
COc1ccc(-n2nnc3c(SCC(=O)Nc4ccc5c(c4)OCCO5)ncnc32)cc1 | / | . | / | 54 | . | /
Cc1csc(N/N=C/c2ccccn2)n1 | . | 83 | . | 87 | 85 | .
CC1CC(=O)NN=C1c1ccc(NCCO)c([N+](=O)[O-])c1 (stereo unspecified) | . | . | 89 | . | . | .
CN1/C(=C/c2cc[n+](C)c3ccccc23)C=Cc2ccccc21 | . | / | / | / | / | 58.0
O=c1c2ccccc2nc2c3ccccc3cnn12 | . | . | . | . | . | .
Cc1ccc(N2C(=O)c3ccccc3C2O)nc1 (stereo unspecified) | / | / | 78 | / | / | /
O=C(N/N=C1\CCc2ccccc21)c1ccccc1O | . | 78 | . | 71 | 58 | .
SMILES | SENP1 FRET inh | SENP7 block | Platelet DG rel | SENP6 block | SENP8 block-1 | SENP8 block-2
COc1cc(C(c2c(C)[nH][nH]c2=O)c2c(C)[nH][nH]c2=O)ccc1OC(=O)c1cccc([N+](=O)[O-])c1 | . | . | / | . | . | 42.3
O=C1c2ccccc2-c2onc3ccc(N4CCCC4)c1c23 | . | / | . | / | / | 81
Nc1c(C(=O)N/N=C/c2ccccc2)cnn1-c1ccccc1 | . | 51 | . | 67 | . | .
Cc1oc2cc3oc(=O)c(CCC(=O)NCCN4CCOCC4)c(C)c3cc2c1C | . | . | . | . | . | .
Cc1ccc(C(=O)Nc2nnc(C)s2)o1 | . | . | . | . | . | .
CC(C)c1ccc(NC(=O)c2cc(Br)ccc2Br)cc1 | . | . | . | . | . | .
COc1ccc(C(=O)N2CCCC(c3nc(-c4ccc(OC)c(OC)c4)no3)C2)c(OC)c1 (stereo unspecified) | . | . | 49.8 | . | . | .
O=C(Nc1ccc([N+](=O)[O-])cc1)C(=O)Nc1cccc(C(=O)O)c1 | . | 98.9 | 83.0 | 99.3 | 96.6 | .
CC(OC(=O)c1cccc([N+](=O)[O-])c1)C(=O)NCc1ccc2c(c1)OCO2 (stereo unspecified) | . | . | . | . | . | .
COc1ccc(-c2c(Sc3ccccc3)c3cc(-c4ccc5c(c4)OCO5)ccc3n2C)cc1 | . | / | / | / | / | .
CCOc1ccc(N2CC(C(=O)N3CCN(C(=O)c4ccco4)CC3)CC2=O)cc1 (stereo unspecified) | . | . | . | . | . | .
COc1cc2c(oc(=O)c3cc(C)cc(OC)c32)c2c(C3OC(C)C(O)C(C)(O)C3O)ccc(O)c12 (stereo unspecified) | . | / | / | / | / | .
COc1ccc(C2/C(=C(/O)c3ccc(C)cc3)C(=O)C(=O)N2CCCN2CCOCC2)cc1 (stereo unspecified) | . | . | . | . | . | .
COc1ccc(C(=O)O/N=C2\C(=O)N(C)c3ccccc32)cc1 | . | . | . | . | . | .
CCOC(=O)c1ccc(NC2=CC(=O)C(=O)c3ccccc32)cc1 | . | . | . | . | . | 82.2
Cc1cccc2nc(CSc3ccccc3N)cn12 | . | . | . | . | . | .
O=C(CN1C(=O)c2ccccc2C1=O)NC1CCS(=O)(=O)C1 (stereo unspecified) | . | / | / | / | / | .
Cc1cccc(C)c1-n1nnnc1C(c1ccnc2ccccc12)N(C)Cc1ccc(Cl)c(Cl)c1 (stereo unspecified) | . | / | / | / | / | .
Fc1ccc2c(c1)C(c1ccc(N3CCOCC3)cc1)=NNC(c1cccs1)=N2 | 42 | . | . | . | . | .
C#CCNCCS(=O)(=O)N(Cc1ccc(Br)cc1)[C@@H](C)C(=O)O | . | . | / | / | / | .
Cc1cc(C)cc(COc2ccc3c(C)c(CC(=O)O)c(=O)oc3c2C)c1 | . | . | . | . | . | .
Cc1nnc(N/N=C\c2ccc(-c3cccc(C(=O)O)c3)o2)n1N | . | . | . | 52 | . | .
CSc1nc2c(c(-c3ccc(O)cc3)c1C#N)CCC2 | . | . | 63 | . | . | .
CCOC(=O)c1c(NC(=O)/C=C/c2ccc3c(c2)OCO3)sc(C)c1CC | . | . | 53.6 | . | . | .
CCOc1ccc2nc(N3C(=O)/C(=C/c4ccc(Cl)cc4)NC3=S)sc2c1 | 33 | / | . | / | / | .
COc1ccc(NC(=O)n2ncc3c(C)cccc32)cc1OC | . | . | . | . | . | .
O=c1oc2cc(O[C@@H]3OC[C@@H](O)[C@H](O)[C@H]3O)ccc2c2ccccc12 | . | . | . | . | . | .
C=C(C)C1CC=C(C)/C(=N\NC(=O)CNc2cccc3ccccc23)C1 (stereo unspecified) | . | . | . | 59.7 | . | .
COc1ccc(/C=C(\C#N)c2nc3ccccc3[nH]2)cc1O | . | . | . | 57 | . | .
